Data from ChEMBL document CHEMBL1134460, “Terminally alkylated polyamine analogues as chemotherapeutic agents” (J Med Chem, 2001).

Columns and labels:
NCH82 [1] = test: Cytokinetic effects on H82 small-cell lung tumor line (SCLC) after 96-h treatment; type: functional, Homo sapiens
NCI-H157 [2] = test: Effect of exposure of H157 non-SCLC (<10 uM) for 96-h, and accumulation of compound was determined; type: functional, Homo sapiens
NCI-H157 [3] = test: Effect of exposure of H157 non-SCLC to compound (<10 uM) for 96-h, on natural polyamines and accumulation of the compound; Decrease; type: functional, cell-based; conditions: Homo sapiens
Outline: (§1)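 H157 non-SCLC cells were treated with 10 μM analogue. Cellular putrescine, spermidine and spermine, plus the intracellular analogue, were quantified and compared with untreated control cells.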

[4] = target: T1, Ornithine decarboxylase (Homo sapiens) (UniProt P11926); test: Inhibition of ornithine decarboxylase (ODC); set-up: concentration or dose not given beside the values; conditions: concentration not given here
T1 sequence (whole entry): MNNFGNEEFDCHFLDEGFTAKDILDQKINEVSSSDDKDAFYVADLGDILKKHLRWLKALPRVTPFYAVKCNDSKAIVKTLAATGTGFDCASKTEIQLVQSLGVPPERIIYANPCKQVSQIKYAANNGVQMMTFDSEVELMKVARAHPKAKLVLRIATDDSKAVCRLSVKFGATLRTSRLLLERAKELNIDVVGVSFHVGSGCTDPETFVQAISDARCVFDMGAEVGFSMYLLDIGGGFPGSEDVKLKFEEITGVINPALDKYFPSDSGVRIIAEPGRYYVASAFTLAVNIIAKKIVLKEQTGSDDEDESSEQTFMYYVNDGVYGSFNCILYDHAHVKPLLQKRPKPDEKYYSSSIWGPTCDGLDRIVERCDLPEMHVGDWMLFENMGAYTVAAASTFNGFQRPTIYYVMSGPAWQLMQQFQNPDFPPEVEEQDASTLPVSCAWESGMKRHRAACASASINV

[5] = target: T2, Diamine acetyltransferase 1 (Homo sapiens, UniProt P21673); test: Effect of 10 uM on spermine/spermidine-N-acetyltransferase (SSAT) induction in non-SCLC cells; type: cell-based
Outline: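 NCI H157 non-small-cell lung tumor cells were exposed to 10 μM analogue. SSAT activity was assayed and expressed as pmol product/mg protein/min, then as fold increase over untreated control cells.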

[6] = target: S-adenosylmethionine decarboxylase (Homo sapiens) (UniProt P17707); test: Inhibition of Inhibition of human form of S-adenosyl-methionine decarboxylase enzyme (AdoMet-DC); set-up: concentration or dose not given beside the values; conditions: concentration not given here
Trypanosoma brucei [7] = test: in vivo inhibition of trypanosomal brucei growth was determined; type: functional, organism-based
NCI-H157 [8] = test: (§2) Effect of exposure of H157 non-SCLC to compound (<10 uM) for 96-h, on natural polyamines and accumulation of the compound; No significant change; type: functional, cell-based; conditions: Homo sapiens; outline: as §1
Trypanosoma brucei [9] = test: In vitro growth Inhibitory activity against LAB 110 Strain of Trypanosoma brucei; type: functional, organism-based
Outline: (§3)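 In vitro growth inhibition was run against T. b. brucei LAB EATRO 110 and T. b. rhodesiense KETRI 243, KETRI 243 As-10-3 and KETRI 269. […] ">100" means no appreciable inhibition up to the highest concentration tested.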

Trypanosoma brucei [10] = test: In vitro growth Inhibitory activity against K243 Strain of Trypanosoma brucei.; type: functional, organism-based; outline: as §3
NCI-H157 [11] = test: as §2; type: functional, cell-based; conditions: Homo sapiens; remark: listed apart in the source
Spermine synthase = target: T3, Spermine synthase (Homo sapiens, UniProt P52788); test: Inhibitory activity against spermine synthase
T3 sequence (P52788 whole entry): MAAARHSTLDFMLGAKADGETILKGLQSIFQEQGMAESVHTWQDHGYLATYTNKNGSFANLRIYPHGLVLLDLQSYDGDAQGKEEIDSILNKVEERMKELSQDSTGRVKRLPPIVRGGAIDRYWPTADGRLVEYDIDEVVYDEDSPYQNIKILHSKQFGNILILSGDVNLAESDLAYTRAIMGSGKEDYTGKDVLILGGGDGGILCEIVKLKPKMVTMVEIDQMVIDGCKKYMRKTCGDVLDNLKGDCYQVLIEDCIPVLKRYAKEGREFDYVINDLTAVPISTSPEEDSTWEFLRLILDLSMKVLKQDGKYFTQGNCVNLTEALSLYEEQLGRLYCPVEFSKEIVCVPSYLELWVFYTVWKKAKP

NCH82 [12] = test: In vitro activity against H82 small-cell lung tumor line (SCLC) cultures.; type: functional, cell-based; conditions: Homo sapiens
NCI-H157 [13] = test: In vitro activity against H157 non-small-cell lung tumor line (non-SCLC) cultures.; type: functional, cell-based; conditions: Homo sapiens
NCI-H157 [14] = test: Spermine/Spermidine-N1-acetyltransferase activity in NCI H157 non-SCLC tumor cells following 24-h treatment with 10 uM of compound; type: functional, Homo sapiens
Outline: (§4)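 NCI H157 non-SCLC cells were exposed to 10 μM analogue alongside untreated controls. Cellular polyamines and analogue were quantified. SSAT activity was assayed in the cells and reported as pmol product/mg protein/min.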

NCI-H157 [15] = test: BENSpm level in NCI H157 non-SCLC tumor cells following 24-h treatment with 10 uM of compound; type: functional, Homo sapiens; outline: as §4
NCI-H157 [16] = test: CHENSpm level in NCI H157 non-SCLC tumor cells following 24-h treatment with 10 uM of compound; type: functional, Homo sapiens; outline: as §4
NCI-H157 [17] = test: Putrescine level in NCI H157 non-SCLC tumor cells following 24-h treatment with 10 uM of compound; type: functional, Homo sapiens; outline: as §4
NCI-H157 [18] = test: Spermidine level in NCI H157 non-SCLC tumor cells following 24-h treatment with 10 uM of compound; type: functional, Homo sapiens; outline: as §4
NCI-H157 [19] = test: Spermine level in NCI H157 non-SCLC tumor cells following 24-h treatment with 10 uM of compound; type: functional, Homo sapiens; outline: as §4
[20] = Compound was evaluated for cytotoxic activity against PC-3, DU145 and LNCaP cell lines; type: functional, Homo sapiens
Outline: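 PC-3, DU145 and LNCaP prostate cancer cells were exposed to analogues over 0.1–30 μM for 120 h. Dose–response curves of growth were recorded.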

[21] = Half-life period in liver tissues; type: ADME, tissue-based
[22] = target: T4, S-adenosylmethionine decarboxylase proenzyme (Rattus norvegicus, UniProt P17708); test: Inhibition of rat liver form of S-adenosyl-methionine decarboxylase enzyme
T4 sequence (P17708 whole entry): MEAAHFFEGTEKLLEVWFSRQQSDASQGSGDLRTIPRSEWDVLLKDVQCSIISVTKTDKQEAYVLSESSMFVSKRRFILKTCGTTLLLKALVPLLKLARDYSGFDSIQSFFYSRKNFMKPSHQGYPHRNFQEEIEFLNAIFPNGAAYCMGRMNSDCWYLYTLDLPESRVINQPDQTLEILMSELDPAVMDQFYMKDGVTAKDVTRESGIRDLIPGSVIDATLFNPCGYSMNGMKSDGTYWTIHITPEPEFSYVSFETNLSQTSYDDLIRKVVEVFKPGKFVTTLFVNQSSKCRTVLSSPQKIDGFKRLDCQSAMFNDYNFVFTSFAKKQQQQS

NCI-H157 [23] = test: Activity against H157 non-SCLC cells in culture; type: functional, cell-based; conditions: Homo sapiens
[24] = target: T2, Diamine acetyltransferase 1; test: Inhibitory activity of compound against SSAT extracted from superinduced H157 cells; type: cell-free
Outline: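 SSAT came from crude extracts of superinduced H157 cells and was assayed at saturating spermidine.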

Trypanosoma brucei [25] = test: in vivo growth inhibition of Trypanosoma brucei was determined; type: functional, organism-based
NCI-H157 [26] = test: Antitumor activity was determined against H157 cell line; type: functional, cell-based; conditions: Homo sapiens
Mus musculus = species on record: Mus musculus; test: […] activity was determined against Leishmania donovani in mice (Mus musculus); type: functional
Cricetinae gen. sp. = test: […] activity was determined against Leishmania donovani in hamsters; type: functional, Cricetulus griseus

T2 sequence (P21673 whole entry): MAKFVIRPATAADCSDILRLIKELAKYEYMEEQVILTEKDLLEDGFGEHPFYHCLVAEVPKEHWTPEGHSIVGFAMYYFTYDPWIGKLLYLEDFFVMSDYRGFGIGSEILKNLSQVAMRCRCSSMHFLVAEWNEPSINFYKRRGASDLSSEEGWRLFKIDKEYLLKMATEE

SMILES	Amount (NCI-H157 [2])	Effect on polyamine pools (NCI-H157 [3])	inhibition [4] [%]	Induction [5]	other results
CCNCCCNCCCNCCCO	>20 nM (mg of protein)-1	Decrease	< 50	> 500	Effect (NCH82 [1]): 0; inhibition [6]: < 50%
CCNCCCNCCCNCCCNCC1CCC(Br)CC1 (stereo unspecified)	>20 nM (mg of protein)-1	Decrease	< 50	< 50	inhibition [6]: < 50%
C[S+](C[C@@H]1O[C@H](n2cnc3c(N)ncnc32)[C@@H](O)[C@H]1O)C1C=CC(N)C1 (stereo partly specified)					IC50 (Trypanosoma brucei [7]): 5.2 µM
CCNCCCNCCCNCCCNC1CCCCCC1	>20 nM (mg of protein)-1	Decrease		> 500	
CCNCCCNCCCN1CCCCCC1				< 50	Effect (NCH82 [1]): 0; Effect on polyamine pools (NCI-H157 [8]): No significant change
CCNCCCN[C@H]1C=C[C@@H](N)CCC1					IC50 (Trypanosoma brucei [9]): > 100 µM; IC50 (Trypanosoma brucei [10]): > 100 µM
CCNCCCNCCCNCCCNCC1CCCC1	>20 nM (mg of protein)-1	Decrease	> 50	> 500	inhibition [6]: > 50%
CCNCCCNCCCNCC1CCCCCC1	>20 nM (mg of protein)-1	Decrease		> 500	
C(CCCNCCCNCC1CCCCCC1)CCCNCCCNCC1CCCCCC1				0	NC (NCI-H157 [11]): No significant change
NCCCNCCCCCC(CCN)SC[C@H]1O[C@@H](n2cnc3c(N)ncnc32)[C@H](O)[C@@H]1O (stereo partly specified)					IC50 (Spermine synthase): 0.02 µM
CCNCCCNCCCNCCCN1CCCCCC1		Decrease		> 500	
CCNCCCNCCCNCCCNCC1CCCCCC1	>20 nM (mg of protein)-1	Decrease	< 50	0	IC50 (NCH82 [12]): 0.7 µM; IC50 (NCI-H157 [13]): 0.4 µM; Activity (NCI-H157 [14]): 781 (pM of product) min-1 (mg of protein)-1; Polyamine level (NCI-H157 [15]): 0; Polyamine level (NCI-H157 [16]): 14.66; Polyamine level (NCI-H157 [17]): 4.28; Polyamine level (NCI-H157 [18]): 6.44; Polyamine level (NCI-H157 [19]): 15.97; CC [20]: 30 µM; inhibition [6]: < 50%
N[C@@H]1C=C[C@H](NCCCNCC2CC2)C1					IC50 (Trypanosoma brucei [9]): > 100 µM; IC50 (Trypanosoma brucei [10]): > 100 µM
CCNCCCCNCCCCNCCCCNCC [DIETHYLHOMOSPERMINE]					half-life [21]: 15.4 days
CCNCCCNCCCNC1CCCCCC1		Decrease	< 50	> 50	
CCNCCCNCCCCCCCNCCCNCC1CCCCCC1	<20 nM (mg of protein)-1		< 50	0	NC (NCI-H157 [11]): No significant change; inhibition [6]: < 50%
CCNCCCN[C@@H]1CCC[C@H](N)CC1					IC50 (Trypanosoma brucei [9]): > 100 µM; IC50 (Trypanosoma brucei [10]): > 100 µM
NC/C=C\NC[C@@H]1O[C@H](n2cnc3c(N)ncnc32)[C@@H](O)[C@H]1O					Ki [22]: 0.56 µM
C#CCNCCCNCCCNCCCNCC		Decrease	< 50	> 500	IC50 (NCI-H157 [23]): 1.1 µM; IC50 [24]: 40 µM
CCNCCCNCCCNCCCNCC1CCC1	>20 nM (mg of protein)-1	Decrease	> 50	> 500	
C[S+](C[C@@H]1O[C@H](n2cnc3c(N)ncnc32)[C@@H](O)[C@H]1O)C1C=CC(ON)C1 (stereo partly specified)					IC50 (Trypanosoma brucei [25]): 0.9 µM
c1ccc(CNCCCNCCCCCCCNCCCNCc2ccccc2)cc1					IC50 (NCH82 [12]): 1.7 µM; IC50 (NCI-H157 [13]): 0.5 µM; IC50 (NCI-H157 [26]): 0.5 µM; ED50 (Mus musculus): 2.5 mg/kg; ED50 (Cricetinae gen. sp.): 1 mg/kg
CCNCCCCNCCCNCC	>20 nM (mg of protein)-1	Decrease	> 50	> 50	inhibition [6]: < 50%
CCNCCCNCCCNCCCNCC1CCCCC1	>20 nM (mg of protein)-1	Decrease	< 50	< 50	inhibition [6]: < 50%
